What was measured:
Hepatitis B virus [1] = experiment: Antiviral activity against Hepatitis B virus infected in human HepG2.2.15 cells assessed as inhibition of HBsAg secretion at 300 uM after 6 days by ELISA; format: functional; details: HepG2 2.2.15, 144 h
In short: (§1)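 HepG2.2.15 cells (MEM, 10% FBS, 380 µg/ml G418) seeded at 1×10^5 cells/ml, held 24 h at 37 °C, then treated with various drug concentrations; medium with drug renewed every 3 d for up to 9 d. Culture medium sampled on days 3, 6 and 9, stored at -20 °C, and assayed for secreted antigen. Lamivudine as positive control; IC50 = 50% inhibition of secretion; means of at least two experiments.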

Hepatitis B virus [2] = experiment: Antiviral activity against Hepatitis B virus infected in human HepG2.2.15 cells assessed as inhibition of HBsAg secretion at 75 uM after 6 days by ELISA; format: functional; details: HepG2 2.2.15, 144 h; in short: as §1
[3] = Selectivity index, ratio of CC50 for human HepG2.2.15 cells to IC50 for Hepatitis B virus infected in human HepG2.2.15 cells assessed as inhibition of HBsAg secretion; format: functional
In short: (§2)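 Selectivity index computed as CC50/IC50, with CC50 from cell death of HepG2.2.15 cells after 9 days of treatment (OD 450 nm) and IC50 from 50% inhibition of HBeAg or HBsAg secretion in the same cells; medium with drug renewed every 3 d.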

Hepatitis B virus [4] = experiment: Antiviral activity against Hepatitis B virus infected in human HepG2.2.15 cells assessed as inhibition of HBsAg secretion at 150 uM after 3 days by ELISA; format: functional; details: HepG2 2.2.15, 72 h; in short: as §1
[5] = Cytotoxicity against human HepG2.2.15 cells assessed as cell death after 9 days by MTT assay; format: cell-based, HepG2 2.2.15
In short: (§3)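 HepG2.2.15 cells (MEM, 10% FBS, 380 µg/ml G418, 37 °C, 5% CO2) seeded at 1×10^5 cells/ml, cultured 24 h, then exposed to various drug concentrations; drug-containing medium renewed every 3 d. OD read at 450 nm after 9 days; percent cell death calculated; CC50 = concentration killing 50% of cells. Means of at least two experiments.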

Hepatitis B virus [6] = experiment: Antiviral activity against Hepatitis B virus infected in human HepG2.2.15 cells assessed as inhibition of HBsAg secretion by ELISA; format: functional, organism-based; details: HepG2 2.2.15; in short: as §1
Hepatitis B virus [7] = experiment: Antiviral activity against Hepatitis B virus infected in human HepG2.2.15 cells assessed as inhibition of HBeAg secretion by ELISA; format: functional, organism-based; details: HepG2 2.2.15; in short: as §1
Hepatitis B virus [8] = experiment: Antiviral activity against Hepatitis B virus infected in human HepG2.2.15 cells assessed as cell survival at 150 uM after 9 days (reference value: 100%); format: functional; details: HepG2 2.2.15, 216 h; in short: as §3
[9] = Selectivity index, ratio of CC50 for human HepG2.2.15 cells to IC50 for Hepatitis B virus infected in human HepG2.2.15 cells assessed as inhibition of HBeAg secretion; format: functional; in short: as §2
Hepatitis B virus [10] = experiment: Antiviral activity against Hepatitis B virus infected in human HepG2.2.15 cells assessed as inhibition of HBsAg secretion at 37.5 uM after 3 days by ELISA; format: functional; details: HepG2 2.2.15, 72 h; in short: as §1
Hepatitis B virus [11] = experiment: Antiviral activity against Hepatitis B virus infected in human HepG2.2.15 cells assessed as inhibition of HBeAg secretion at 150 uM after 6 days by ELISA; format: functional; details: HepG2 2.2.15, 144 h; in short: as §1
Hepatitis B virus [12] = experiment: Antiviral activity against Hepatitis B virus infected in human HepG2.2.15 cells assessed as inhibition of HBsAg secretion at 75 uM after 9 days by ELISA; format: functional; details: HepG2 2.2.15, 216 h; in short: as §1
Hepatitis B virus [13] = experiment: Antiviral activity against Hepatitis B virus infected in human HepG2.2.15 cells assessed as inhibition of HBsAg secretion at 150 uM after 9 days by ELISA; format: functional; details: HepG2 2.2.15, 216 h; in short: as §1
Hepatitis B virus [14] = experiment: Antiviral activity against Hepatitis B virus infected in human HepG2.2.15 cells assessed as inhibition of HBeAg secretion at 37.5 uM after 6 days by ELISA; format: functional; details: HepG2 2.2.15, 144 h; in short: as §1
Hepatitis B virus [15] = experiment: Antiviral activity against Hepatitis B virus infected in human HepG2.2.15 cells assessed as inhibition of HBsAg secretion at 300 uM after 9 days by ELISA; format: functional; details: HepG2 2.2.15, 216 h; in short: as §1
Hepatitis B virus [16] = experiment: Antiviral activity against Hepatitis B virus infected in human HepG2.2.15 cells assessed as inhibition of HBeAg secretion at 75 uM after 3 days by ELISA; format: functional; details: HepG2 2.2.15, 72 h; in short: as §1
Hepatitis B virus [17] = experiment: Antiviral activity against Hepatitis B virus infected in human HepG2.2.15 cells assessed as inhibition of HBeAg secretion at 300 uM after 6 days by ELISA; format: functional; details: HepG2 2.2.15, 144 h; in short: as §1
Hepatitis B virus [18] = experiment: Antiviral activity against Hepatitis B virus infected in human HepG2.2.15 cells assessed as inhibition of HBeAg secretion at 150 uM after 3 days by ELISA; format: functional; details: HepG2 2.2.15, 72 h; in short: as §1
Hepatitis B virus [19] = experiment: Antiviral activity against Hepatitis B virus infected in human HepG2.2.15 cells assessed as cell survival at 300 uM after 9 days (reference value: 100%); format: functional; details: HepG2 2.2.15, 216 h; in short: as §3
Hepatitis B virus [20] = experiment: Antiviral activity against Hepatitis B virus infected in human HepG2.2.15 cells assessed as cell survival at 75 uM after 9 days (reference value: 100%); format: functional; details: HepG2 2.2.15, 216 h; in short: as §3
Hepatitis B virus [21] = experiment: Antiviral activity against Hepatitis B virus infected in human HepG2.2.15 cells assessed as inhibition of HBeAg secretion at 75 uM after 6 days by ELISA; format: functional; details: HepG2 2.2.15, 144 h; in short: as §1
Hepatitis B virus [22] = experiment: Antiviral activity against Hepatitis B virus infected in human HepG2.2.15 cells assessed as inhibition of HBsAg secretion at 37.5 uM after 9 days by ELISA; format: functional; details: HepG2 2.2.15, 216 h; in short: as §1
Hepatitis B virus [23] = experiment: Antiviral activity against Hepatitis B virus infected in human HepG2.2.15 cells assessed as inhibition of HBeAg secretion at 37.5 uM after 9 days by ELISA; format: functional; details: HepG2 2.2.15, 216 h; in short: as §1
Hepatitis B virus [24] = experiment: Antiviral activity against Hepatitis B virus infected in human HepG2.2.15 cells assessed as inhibition of HBeAg secretion at 75 uM after 9 days by ELISA; format: functional; details: HepG2 2.2.15, 216 h; in short: as §1
Hepatitis B virus [25] = experiment: Antiviral activity against Hepatitis B virus infected in human HepG2.2.15 cells assessed as inhibition of HBsAg secretion at 75 uM after 3 days by ELISA; format: functional; details: HepG2 2.2.15, 72 h; in short: as §1
Hepatitis B virus [26] = experiment: Antiviral activity against Hepatitis B virus infected in human HepG2.2.15 cells assessed as inhibition of HBsAg secretion at 37.5 uM after 6 days by ELISA; format: functional; details: HepG2 2.2.15, 144 h; in short: as §1
Hepatitis B virus [27] = experiment: Antiviral activity against Hepatitis B virus infected in human HepG2.2.15 cells assessed as cell survival at 37.5 uM after 9 days (reference value: 100%); format: functional; details: HepG2 2.2.15, 216 h; in short: as §3
Hepatitis B virus [28] = experiment: Antiviral activity against Hepatitis B virus infected in human HepG2.2.15 cells assessed as inhibition of HBsAg secretion at 150 uM after 6 days by ELISA; format: functional; details: HepG2 2.2.15, 144 h; in short: as §1
Hepatitis B virus [29] = experiment: Antiviral activity against Hepatitis B virus infected in human HepG2.2.15 cells assessed as inhibition of HBeAg secretion at 150 uM after 9 days by ELISA; format: functional; details: HepG2 2.2.15, 216 h; in short: as §1
Hepatitis B virus [30] = experiment: Antiviral activity against Hepatitis B virus infected in human HepG2.2.15 cells assessed as inhibition of HBsAg secretion at 300 uM after 3 days by ELISA; format: functional; details: HepG2 2.2.15, 72 h; in short: as §1
Hepatitis B virus [31] = experiment: Antiviral activity against Hepatitis B virus infected in human HepG2.2.15 cells assessed as inhibition of HBeAg secretion at 300 uM after 3 days by ELISA; format: functional; details: HepG2 2.2.15, 72 h; in short: as §1
Hepatitis B virus [32] = experiment: Antiviral activity against Hepatitis B virus infected in human HepG2.2.15 cells assessed as inhibition of HBeAg secretion at 300 uM after 9 days by ELISA; format: functional; details: HepG2 2.2.15, 216 h; in short: as §1

COc1cc(/C=C/C(=O)O/N=C/c2cccs2)cc(OC)c1OC
inhibition at 300 µM (Hepatitis B virus [1]): 56%
inhibition at 75 µM (Hepatitis B virus [2]): 30.6%
Ratio CC50/IC50 [3]: 4.36
inhibition at 150 µM (Hepatitis B virus [4]): 35.6%
CC50 at 216 h [5]: 857 µM
IC50 (Hepatitis B virus [6]): 197 µM
IC50 (Hepatitis B virus [7]): 209 µM
viability at 150 µM (Hepatitis B virus [8]): 92.6%
Ratio CC50/IC50 [9]: 4.1
inhibition at 37.5 µM (Hepatitis B virus [10]): 17.1%
inhibition at 150 µM (Hepatitis B virus [11]): 28.2%
inhibition at 75 µM (Hepatitis B virus [12]): 30.9%
inhibition at 150 µM (Hepatitis B virus [13]): 46.4%
inhibition at 37.5 µM (Hepatitis B virus [14]): 17.1%
inhibition at 300 µM (Hepatitis B virus [15]): 57.7%
inhibition at 75 µM (Hepatitis B virus [16]): 8.64%
inhibition at 300 µM (Hepatitis B virus [17]): 33.1%
inhibition at 150 µM (Hepatitis B virus [18]): 11.3%
viability at 300 µM (Hepatitis B virus [19]): 79.9%
viability at 75 µM (Hepatitis B virus [20]): 93.4%
inhibition at 75 µM (Hepatitis B virus [21]): 20.9%
inhibition at 37.5 µM (Hepatitis B virus [22]): 24.8%
inhibition at 37.5 µM (Hepatitis B virus [23]): 20.6%
inhibition at 75 µM (Hepatitis B virus [24]): 31.6%
inhibition at 75 µM (Hepatitis B virus [25]): 26.3%
inhibition at 37.5 µM (Hepatitis B virus [26]): 21.9%
viability at 37.5 µM (Hepatitis B virus [27]): 100%
inhibition at 150 µM (Hepatitis B virus [28]): 44.4%
inhibition at 150 µM (Hepatitis B virus [29]): 46.3%
inhibition at 300 µM (Hepatitis B virus [30]): 44.7%
inhibition at 300 µM (Hepatitis B virus [31]): 15.3%
inhibition at 300 µM (Hepatitis B virus [32]): 55.1%

O/N=C/c1cccs1 [2-THIOPHENECARBOXALDEHYDE OXIME]
Ratio CC50/IC50 [3]: 1.59
CC50 at 216 h [5]: 562 µM
IC50 (Hepatitis B virus [6]): 354 µM
IC50 (Hepatitis B virus [7]): 431 µM
Ratio CC50/IC50 [9]: 1.3

O/N=C/c1ccco1
Ratio CC50/IC50 [3]: 1.01
CC50 at 216 h [5]: 475 µM
IC50 (Hepatitis B virus [6]): 480 µM
IC50 (Hepatitis B virus [7]): 519 µM
Ratio CC50/IC50 [9]: 0.91

COc1ccc(C=O)cc1OC [3,4-DIMETHOXYBENZALDEHYDE]
CC50 at 216 h [5]: > 1500 µM

Reference: ChEMBL document CHEMBL3576819, “Design, synthesis, biological evaluation and molecular docking studies of phenylpropanoid derivatives as potent anti-hepatitis B virus agents” (Eur J Med Chem, 2015)
